In ChEMBL document CHEMBL5036380, “New Highly Potent NLRP3 Inhibitors: Furanochalcone Velutone F Analogues” (ACS Med Chem Lett, 2022):
The source made the active and inactive calls. No cut-off for these calls is given here.

How the values were obtained:
[1] = Half life in Sprague-Dawley rat at 10 mg/kg, po measured up to 24 hrs by LC-MS/MS analysis; format: ADME, organism-based; conditions: in vivo
How it was run: (§1)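 Single doses given intravenously (10 mg/kg) or orally (10, 30, 90 mg/kg); plasma levels quantified by LC/MS/MS at multiple time points. Parameters reported as mean values: AUC0–t, CL, Cmax, T1/2, Tmax, and %F based on AUC.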

[2] = Tmax in Sprague-Dawley rat at 10 mg/kg, iv measured up to 24 hrs by LC-MS/MS analysis; format: ADME, organism-based; conditions: in vivo; how it was run: as §1
[3] = Half life in Sprague-Dawley rat at 10 mg/kg, iv measured up to 24 hrs by LC-MS/MS analysis; format: ADME, organism-based; conditions: in vivo; how it was run: as §1
[4] = Half life in Sprague-Dawley rat at 30 mg/kg, po measured up to 24 hrs by LC-MS/MS analysis; format: ADME, organism-based; conditions: in vivo; how it was run: as §1
[5] = target: NLR family CARD domain-containing protein 4 (Homo sapiens) (UniProt Q9NPP4); assay: Inhibition of NLRC4 inflammasome activation in LPS-induced human THP-1 cells at 3 to 5uM for 40 mins followed by flagellin stimulation for 6 h by ELISA; format: cell-based
Chain of NLR family CARD domain-containing protein 4 (Homo sapiens) (Q9NPP4 whole entry, the tested form may be a part): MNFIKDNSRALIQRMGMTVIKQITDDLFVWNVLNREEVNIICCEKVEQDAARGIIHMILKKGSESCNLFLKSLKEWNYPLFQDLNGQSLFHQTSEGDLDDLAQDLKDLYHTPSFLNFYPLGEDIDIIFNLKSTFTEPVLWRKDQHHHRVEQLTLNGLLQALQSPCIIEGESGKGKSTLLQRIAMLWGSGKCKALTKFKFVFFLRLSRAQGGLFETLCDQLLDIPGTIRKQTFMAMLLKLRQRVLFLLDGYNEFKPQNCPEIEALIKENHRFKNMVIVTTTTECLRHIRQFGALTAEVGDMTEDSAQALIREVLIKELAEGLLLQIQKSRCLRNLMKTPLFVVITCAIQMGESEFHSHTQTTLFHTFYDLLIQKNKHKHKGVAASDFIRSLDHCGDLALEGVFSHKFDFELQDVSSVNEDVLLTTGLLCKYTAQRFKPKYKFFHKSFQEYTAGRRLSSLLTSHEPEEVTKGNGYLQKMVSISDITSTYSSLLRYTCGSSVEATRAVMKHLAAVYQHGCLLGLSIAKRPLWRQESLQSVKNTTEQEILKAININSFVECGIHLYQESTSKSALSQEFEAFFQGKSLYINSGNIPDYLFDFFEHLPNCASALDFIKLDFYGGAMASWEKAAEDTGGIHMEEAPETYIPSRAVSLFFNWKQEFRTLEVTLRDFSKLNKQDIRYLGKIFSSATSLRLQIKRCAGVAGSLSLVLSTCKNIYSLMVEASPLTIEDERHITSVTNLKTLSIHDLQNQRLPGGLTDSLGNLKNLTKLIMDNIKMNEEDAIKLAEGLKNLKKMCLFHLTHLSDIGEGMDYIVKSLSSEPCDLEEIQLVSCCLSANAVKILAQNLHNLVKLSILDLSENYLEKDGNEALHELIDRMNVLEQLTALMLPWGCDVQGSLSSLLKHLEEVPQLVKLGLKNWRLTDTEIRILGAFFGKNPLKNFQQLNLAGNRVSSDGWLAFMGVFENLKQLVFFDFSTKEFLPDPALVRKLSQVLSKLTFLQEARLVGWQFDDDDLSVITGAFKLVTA

[6] = AUC (0 to t) in Sprague-Dawley rat at 10 mg/kg, po measured up to 24 hrs by LC-MS/MS analysis; format: ADME, organism-based; parameters: route oral, dose 10 mg/kg, time <=24; conditions: in vivo; how it was run: as §1
THP-1 [7] = assay: Antiinflammatory activity in human THP-1 cells assessed as inhibition of LPS/nigericin-induced IL-1beta secretion in LPS stimulation followed by pretreatment for 40 min before induced with nigericin for 40 min measured by western blot analysis; format: functional, cell-based; conditions: time 80.0 min
How it was run: (§2)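 PMA-differentiated THP-1 cells were primed with LPS, exposed to graded compound doses for 40 min, then given nigericin for 40 min. Supernatants were immunoblotted for IL-1β and caspase-1. Cell extracts were immunoblotted for NLRP3, pro-IL-1β and pro-caspase-1.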

THP-1 [8] = assay: Effect on NLRP3 expression in LPS-stimulated human THP-1 cells preincubated for 40 mins followed by LPS addition and measured after 3 hrs by Western blot analysis; format: functional, cell-based; conditions: time 220.0 min
How it was run: (§3)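 THP-1 cells were given compound for 40 min, then primed with LPS for 3 h. Medium supernatant was analysed for TNF-α. Cell extracts were immunoblotted for pro-IL-1β and NLRP3.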

THP-1 [9] = assay: Effect on NLRP3 expression in LPS-stimulated human THP-1 cells at 1 uM preincubated for 40 mins followed by LPS stimulation and measured after 3 hrs by Western blot analysis; format: functional, cell-based; how it was run: as §3
[10] = AUC (0 to t) in Sprague-Dawley rat at 90 mg/kg, po measured up to 24 hrs by LC-MS/MS analysis; format: ADME, organism-based; parameters: route oral, dose 90 mg/kg, time <=24; conditions: in vivo; how it was run: as §1
[11] = target: NACHT, LRR and PYD domains-containing protein 3 (Homo sapiens) (UniProt Q96P20); assay: Inhibition of NLRP3 in human THP-1cells assessed as increase in thermal stability at 0.5 to 5 uM at 57 deg C measured by cellular thermal shift assay; conditions: dose 0.5-5 µM
Chain of NACHT, LRR and PYD domains-containing protein 3 (Homo sapiens) (Q96P20 whole entry, the tested form may be a part): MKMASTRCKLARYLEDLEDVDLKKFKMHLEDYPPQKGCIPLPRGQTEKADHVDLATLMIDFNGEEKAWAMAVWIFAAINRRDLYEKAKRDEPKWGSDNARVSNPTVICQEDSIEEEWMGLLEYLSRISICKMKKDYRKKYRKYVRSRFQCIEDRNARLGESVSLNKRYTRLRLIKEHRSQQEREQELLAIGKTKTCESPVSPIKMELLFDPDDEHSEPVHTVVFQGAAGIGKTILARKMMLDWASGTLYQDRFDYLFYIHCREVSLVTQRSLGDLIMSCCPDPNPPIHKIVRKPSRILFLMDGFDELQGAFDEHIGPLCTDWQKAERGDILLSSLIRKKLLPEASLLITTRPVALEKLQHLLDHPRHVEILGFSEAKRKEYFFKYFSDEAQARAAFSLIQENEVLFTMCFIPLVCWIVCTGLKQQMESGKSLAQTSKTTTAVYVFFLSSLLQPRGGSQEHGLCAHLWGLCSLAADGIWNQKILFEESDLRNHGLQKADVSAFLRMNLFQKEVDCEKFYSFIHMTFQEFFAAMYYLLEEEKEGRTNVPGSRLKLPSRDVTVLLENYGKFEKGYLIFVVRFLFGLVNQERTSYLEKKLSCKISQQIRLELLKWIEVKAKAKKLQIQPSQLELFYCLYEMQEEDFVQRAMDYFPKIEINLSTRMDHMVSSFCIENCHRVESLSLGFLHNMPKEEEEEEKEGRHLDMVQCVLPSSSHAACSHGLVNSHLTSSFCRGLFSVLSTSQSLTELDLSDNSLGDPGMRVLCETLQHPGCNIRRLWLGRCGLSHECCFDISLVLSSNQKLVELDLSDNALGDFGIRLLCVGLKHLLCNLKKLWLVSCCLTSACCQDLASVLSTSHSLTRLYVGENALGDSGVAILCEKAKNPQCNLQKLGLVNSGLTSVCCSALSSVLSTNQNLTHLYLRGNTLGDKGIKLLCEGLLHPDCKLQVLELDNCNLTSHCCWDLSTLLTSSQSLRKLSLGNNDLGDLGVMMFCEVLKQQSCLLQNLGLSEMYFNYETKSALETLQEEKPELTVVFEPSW

[12] = Half life in Sprague-Dawley rat at 90 mg/kg, po measured up to 24 hrs by LC-MS/MS analysis; format: ADME, organism-based; conditions: in vivo; how it was run: as §1
[13] = target: T1, Interferon-inducible protein AIM2 (Homo sapiens) (UniProt O14862); assay: Inhibition of AIM2 inflammasome activation in LPS-induced human THP-1 cells at 1 uM for 40 mins followed by […] stimulation for 6 h by ELISA; format: cell-based; conditions: time 400.0 min
T1 sequence (whole entry): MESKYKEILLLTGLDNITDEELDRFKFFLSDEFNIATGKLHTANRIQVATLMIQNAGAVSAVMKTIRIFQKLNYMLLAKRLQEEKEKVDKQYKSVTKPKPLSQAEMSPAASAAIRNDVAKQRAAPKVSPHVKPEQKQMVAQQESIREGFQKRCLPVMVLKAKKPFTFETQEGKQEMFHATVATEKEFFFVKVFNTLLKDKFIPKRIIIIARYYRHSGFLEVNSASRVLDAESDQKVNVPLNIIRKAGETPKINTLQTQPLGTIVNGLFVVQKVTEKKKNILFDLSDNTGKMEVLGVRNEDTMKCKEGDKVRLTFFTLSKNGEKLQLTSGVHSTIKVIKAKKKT

[14] = target: NLR family CARD domain-containing protein 4 (Homo sapiens) (UniProt Q9NPP4); assay: Inhibition of NLRC4 inflammasome activation in LPS-induced human THP-1 cells at 1 uM for 40 mins followed by flagellin stimulation for 6 h by ELISA; format: cell-based; conditions: time 400.0 min
[15] = Cmax in Sprague-Dawley rat at 10 mg/kg, iv measured up to 24 hrs by LC-MS/MS analysis; format: ADME, organism-based; parameters: route intravenous, dose 10 mg/kg, time <=24; conditions: in vivo; how it was run: as §1
[16] = Oral bioavailability in Sprague-Dawley rat at 30 mg/kg measured up to 24 hrs by LC-MS/MS analysis; format: ADME, organism-based; conditions: in vivo; how it was run: as §1
[17] = target: T1, Interferon-inducible protein AIM2 (Homo sapiens); assay: Inhibition of AIM2 inflammasome activation in LPS-induced human THP-1 cells at 3 to 5uM for 40 mins followed by […] stimulation for 6 h by ELISA; format: cell-based
[18] = Cmax in Sprague-Dawley rat at 30 mg/kg, po measured up to 24 hrs by LC-MS/MS analysis; format: ADME, organism-based; parameters: route oral, dose 30 mg/kg, time <=24; conditions: in vivo; how it was run: as §1
[19] = Oral bioavailability in Sprague-Dawley rat at 10 mg/kg measured up to 24 hrs by LC-MS/MS analysis; format: ADME, organism-based; conditions: in vivo; how it was run: as §1
[20] = target: NACHT, LRR and PYD domains-containing protein 3 (Homo sapiens) (UniProt Q96P20); assay: Inhibition of NLRP3 inflammasome activation in LPS/nigericin-treated human THP-1 cells assessed as LPS-induced IL-1beta secretion in LPS stimulation followed by pretreatment for 40 min before induced with nigericin for 40 min measured by western blot analysis; format: cell-based; conditions: time 80.0 min; how it was run: as §2
[21] = target: NACHT, LRR and PYD domains-containing protein 3 (Homo sapiens) (UniProt Q96P20); assay: Inhibition of NLRP3 in human THP-1cells assessed as increase in thermal stability at 100 uM by cellular thermal shift assay
THP-1 [22] = assay: Cytotoxicity against human THP-1 cells assessed as reduction in cell viability at 0.05 to 6.4 uM measured after 90 mins by CCK8 assay; format: cell-based; conditions: thp-1, 1.5 h, dose 0.05-6.4 µM
How it was run: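 THP-1 cells preincubated with compound (0.05–6.4 μM) for 1.5 h; viability read by CCK8 assay.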

[23] = Tmax in Sprague-Dawley rat at 10 mg/kg, po measured up to 24 hrs by LC-MS/MS analysis; format: ADME, organism-based; conditions: in vivo; how it was run: as §1
THP-1 [24] = assay: Effect on IL-1beta expression in LPS-stimulated human THP-1 cells preincubated for 40 mins followed by LPS addition and measured after 3 hrs by Western blot analysis; format: functional, cell-based; conditions: time 220.0 min; how it was run: as §3
THP-1 [25] = assay: Antiinflammatory activity in human THP-1 cells assessed as inhibition of LPS-induced IL-1beta secretion in LPS stimulation for 3 hrs followed by pretreatment at 2uM for 40 min before induced with nigericin for 40 min measured by ELISA; format: functional; conditions: THP-1, 1.333 h, time 80 min
How it was run: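 THP-1 cells (2 × 10^5 cells/mL) differentiated with PMA (100 ng/mL) for 24 h. Next day, primed with LPS (1 μg/mL) for 3 h, then compound for 40 min, then nigericin (10 μM) for 40 min. IL-1β in supernatant measured by ELISA; % inhibition as mean ± SD of three independent experiments. The single-concentration screen used 2 μM.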

[26] = Cmax in Sprague-Dawley rat at 90 mg/kg, po measured up to 24 hrs by LC-MS/MS analysis; format: ADME, organism-based; parameters: route oral, dose 90 mg/kg, time <=24; conditions: in vivo; how it was run: as §1

- half-life [1]: 7.43 h
- Tmax [2]: 6.6 min
- half-life [3]: 3.13 h
- half-life [4]: 7.92 h
- inhibition [5]: Dose-Dependent Effect
- AUCt [6]: 14.6 ng·h/mL
- AUC(0-t) at 24 h [10]: 23.5 ng·h/mL
- inhibition [11]: Dose-Dependent Effect
- half-life [12]: 6.08 h
- inhibition [13]: inactive
- inhibition [14]: inactive
- Cmax [15]: 82 ng/mL
- bioavailability [16]: 4.99%
- inhibition [17]: Dose-Dependent Effect
- Cmax [18]: 16.4 ng/mL
- bioavailability [19]: 13.8%
- inhibition [20]: inactive
- inhibition [21]: Active
- Tmax [23]: 2.11 h
- Cmax [26]: 13.6 ng/mL
Compound: COc1cc(/C=C/C(=O)c2ccc(F)cc2)c(OC)cc1Br
- Activity (THP-1 [7]): Dose-Dependent Effect
- Activity (THP-1 [8]): inactive
- Activity (THP-1 [9]): inactive
- Activity (THP-1 [22]): Non-Toxic
- Activity (THP-1 [24]): inactive
- inhibition at 2 µM (THP-1 [25]): 108%
